Assay results published in ChEMBL document CHEMBL1121516, “Synthesis and biological activity of fluoroalkylamine derivatives of narcotic analgesics” (J Med Chem, 1980).
Active and inactive are the calls of the source. The calls are words filed in the database; no cut-off is given here.

Columns and labels:
[1] = […] (pKa) value was evaluated; type: physicochemical
Outline: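 pKa by potentiometric titration in distilled water at 24 °C. Compound dissolved at 5 to 7.5×10^-3 M and titrated with 0.1039 M NaOH, with pH change followed on a pH meter. Each compound run in triplicate.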

Mus musculus [2] = organism: Mus musculus; test: Analgesic activity determined in the mouse hot plate test expressed as ED50; value ranges from 12.7-29.8; type: functional
[3] = target: T1, Opioid receptors; mu/kappa/delta (Homo sapiens, UniProt P41145+P41143+P35372); test: Inhibition of Opioid receptors with [3H]naloxone binding in the absence of NaCl; type: protein assay, Cavia porcellus
[4] = target: T1, Opioid receptors; mu/kappa/delta; test: Inhibition of Opioid receptors binding by inhibiting specific [3H]naloxone binding by 50% in the presence of 100 mM NaCl; type: protein assay, Cavia porcellus
Rattus norvegicus [5] = test: Serum citrate level when administered intraperitoneally at dose 40 mg/kg in 6 rats; type: functional, organism-based; parameters: dose 40 mg/kg
Outline: (§1)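 Male Sprague–Dawley rats (200–225 g), dosed ip. Blood centrifuged to obtain serum, and citrate measured by the Camp and Farmer procedure. Values reported as mg/mL with SE.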

Mus musculus [6] = organism: Mus musculus; test: Analgesic activity determined in the mouse hot plate test expressed as ED50; Range is 17.8-72.1; type: functional
Cavia porcellus [7] = organism: Cavia porcellus; test: Agonist potency evaluated in the guinea pig ileum; type: functional
Mus musculus [8] = organism: Mus musculus; test: (§2) Antagonist potency was evaluated in the mouse vas deferens relative to naloxone = 1; type: functional
Mus musculus [9] = organism: Mus musculus; test: Analgesic activity determined in the mouse hot plate test expressed as ED50; Range is 6.3-14.8; type: functional
Mus musculus [10] = organism: Mus musculus; test: Equilibrium dissociation constant (Ke) against response produced by normorphine in the mouse vas deferens; type: functional
Cavia porcellus [11] = organism: Cavia porcellus; test: Inhibitory Dose required to reduce electrically stimulated contractions by 50% in guinea pig ileum; type: functional; conditions: read-out: ID50 (the source's name)
Mus musculus [12] = organism: Mus musculus; test: Analgesic activity determined in the mouse hot plate test expressed as ED50; value ranges from 3.2-6.1; type: functional
Mus musculus [13] = organism: Mus musculus; test: Analgesic activity determined in the mouse hot plate test expressed as ED50; IA means in active to 100; type: functional, organism-based
Cavia porcellus [14] = organism: Cavia porcellus; test: Agonist potency was evaluated in the guinea pig ileum; type: functional
Cavia porcellus [15] = organism: Cavia porcellus; test: Inhibitory Dose required to reduce electrically stimulated contractions by 50% in guinea pig ileum; I = Infinite; type: functional
Mus musculus [16] = organism: Mus musculus; test: Analgesic activity determined in the mouse hot plate test expressed as ED50; Range is 6.4-12.8; type: functional
Rattus norvegicus [17] = test: Serum citrate level when administered intraperitoneally at dose 45 mg/kg in 7 rats; type: functional, organism-based; parameters: dose 45 mg/kg; outline: as §1
Rattus norvegicus [18] = test: Serum citrate level when administered intraperitoneally at dose 12.5 mg/kg in 5 rats; type: functional, organism-based; parameters: dose 12.5 mg/kg; outline: as §1
Cavia porcellus [19] = organism: Cavia porcellus; test: as §2; type: functional
Mus musculus [20] = organism: Mus musculus; test: Analgesic activity determined in the mouse hot plate test expressed as ED50; I = inactive at 40; type: functional, organism-based
Mus musculus [21] = organism: Mus musculus; test: Analgesic activity determined in the mouse hot plate test expressed as ED50

Compound | pKa [1] | IC50 [3] [µM] | IC50 [4] [µM] | also measured
CCOC(=O)C1(c2ccccc2)CCN(CCF)CC1.Cl | 7.43 | 20 | 64 | ED50 (Mus musculus [2]): 19.4 mg/kg; Level (Rattus norvegicus [5]): 81 mg/mL
CCN1CC[C@]2(C)c3cc(O)ccc3CC1[C@@H]2C.CS(=O)(=O)O | 9.42 | 0.18 | 0.2 | ED50 (Mus musculus [6]): 44.7 mg/kg
CS(=O)(=O)O.C[C@H]1C2Cc3ccc(O)cc3[C@@]1(C)CCN2CC(F)F | 6.52 | 1 | 1.15 | Agonist potency (Cavia porcellus [7]): 0.16; Antagonist potency (Mus musculus [8]): 0.001; ED50 (Mus musculus [9]): 9.7 mg/kg; Ke (Mus musculus [10]): 2930 nM; IC50 (Cavia porcellus [11]): 0.453 µM
CCOC(=O)C1(c2ccccc2)CCN(CC)CC1.Cl | 9.03 | 5 | 120 | ED50 (Mus musculus [12]): 4.4 mg/kg
CCOC(=O)C1(c2ccccc2)CCN(CC(F)(F)F)CC1.Cl | 3.13 | 10 | 60 | ED50 (Mus musculus [13]): inactive
CS(=O)(=O)O.C[C@H]1C2Cc3ccc(O)cc3[C@@]1(C)CCN2CCF | 8.35 | 0.05 | 0.1 | Agonist potency (Cavia porcellus [14]): 0; ID50 (Cavia porcellus [15]): inactive; ED50 (Mus musculus [16]): 9.16 mg/kg; Level (Rattus norvegicus [17]): 121 mg/mL
CCOC(=O)C1(c2ccccc2)CCN(CC(F)F)CC1.Cl | 5.23 | 85 | 110 | ED50 (Mus musculus [13]): inactive
O=C(O)CF | – | – | – | Level (Rattus norvegicus [18]): 132 mg/mL
CS(=O)(=O)O.C[C@H]1C2Cc3ccc(O)cc3[C@@]1(C)CCN2CC(F)(F)F | 4.56 | 1.7 | 2.5 | Agonist potency (Cavia porcellus [19]): 0; ED50 (Mus musculus [20]): inactive
CN1CC[C@]23c4c5ccc(O)c4O[C@H]2[C@@H](O)C=C[C@H]3[C@H]1C5 [MORPHINE] | – | – | – | ED50 (Mus musculus [21]): 1.2 mg/kg
